Compound activity: PubChem, several laboratories
PAFAH2 FP inh: inhibitors of human PAFAH2 | Q99487 | recombinant PAFAH2, FP-rhodamine activity probe, fluorescence polarization | inhibition, % at 3.39 µM | 340,000 compounds, 0.99% hits | AID 492956;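 active = inhibition above the mean over all tested compounds plus 3 SD, cut at about 30% in these data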;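 note: inhibitors block probe labeling of enzyme so polarization drops; 0% = enzyme with DMSO and 100% = wells lacking PAFAH2 protein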
Apaf1 inhib: inhibitors of human Apaf-1 apoptosome. inhibition, % at 20 µM. 330,000 compounds, 0.71% hits. AID 489030. reconstituted apoptosome caspase-3 activity, DEVD-Rh110 fluorescence; active = inhibition of at least 40% at 20 µM;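 note: plate controls were DMSO wells for no effect and DEVD-CHO caspase inhibitor wells for full effect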
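Material: reconstituted apoptosome with Apaf-1, cytochrome c, caspase-9, procaspase-3, dATP. Technique: Rh110 fluorescence intensity. Buffer or medium: pH 7.5 Hepes buffer with CHAPS, BSA, DTT. Times: 30 min plus 50 min, RT.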
PAFAH1B2 inh: blocks human PAF acetylhydrolase 1b catalytic subunit 2. P68402. recombinant PAFAH1B2, FP-rhodamine activity probe, fluorescence polarization. inhibition, % at 3.39 µM. 340,000 compounds, 1.2% hits;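 active = inhibition above the mean of all tested compounds plus 3 SD, cut at about 24% in these data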;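 note: 0% = enzyme with DMSO and 100% = wells lacking PAFAH1B2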
Target sequence (P68402 whole entry, looked up): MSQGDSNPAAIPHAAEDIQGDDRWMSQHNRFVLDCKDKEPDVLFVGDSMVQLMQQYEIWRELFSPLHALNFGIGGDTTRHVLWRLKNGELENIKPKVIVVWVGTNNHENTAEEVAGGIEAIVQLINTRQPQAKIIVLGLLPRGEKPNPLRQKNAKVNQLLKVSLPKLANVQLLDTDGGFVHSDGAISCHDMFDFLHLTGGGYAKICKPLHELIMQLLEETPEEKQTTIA
pPAFAH inh: inhibitors of human plasma PAF acetylhydrolase (pPAFAH). inhibition, % at 3.39 µM. recombinant pPAFAH, FP-rhodamine probe fluorescence polarization. 330,000 compounds, 1.5% hits;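 active = inhibition above the mean inhibition across the screen plus 3 SD, cut at about 25% in these data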;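 note: inhibitors block binding of the rhodamine activity-based probe so polarization drops; 0% = enzyme with DMSO and 100% = wells lacking pPAFAH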
Target sequence (Q13093 whole entry, looked up): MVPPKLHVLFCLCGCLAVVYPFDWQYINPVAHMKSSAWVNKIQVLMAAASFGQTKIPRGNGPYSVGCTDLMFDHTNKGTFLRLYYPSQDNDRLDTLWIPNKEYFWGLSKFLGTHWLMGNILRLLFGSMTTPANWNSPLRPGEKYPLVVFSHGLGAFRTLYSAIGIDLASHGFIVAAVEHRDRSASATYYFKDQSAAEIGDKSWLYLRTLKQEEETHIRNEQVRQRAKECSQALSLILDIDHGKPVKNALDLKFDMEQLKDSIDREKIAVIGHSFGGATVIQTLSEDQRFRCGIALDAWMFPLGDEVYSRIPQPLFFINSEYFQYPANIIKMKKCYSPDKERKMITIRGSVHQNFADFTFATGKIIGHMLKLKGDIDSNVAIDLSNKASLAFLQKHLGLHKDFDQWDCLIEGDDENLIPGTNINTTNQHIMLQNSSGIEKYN
PAFAH1B3 inh: inhibitors of human PAFAH1B3; Q15102; recombinant PAFAH1B3, FP-rhodamine probe, fluorescence polarization; inhibition, % at 3.39 µM; 340,000 compounds, 0.28% hits;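 active = inhibition above the screen-wide average of all tested compounds plus 3 SD, cut at about 25% in these data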;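 note: 0% = enzyme with DMSO only and 100% = wells lacking PAFAH1B3 protein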
PREPL inh: human PREPL enzyme inhibition. recombinant PREPL, fluorescence polarization activity-based probe. AID 2751. Q4J6C6. inhibition, % at 5.96 µM. 320,000 compounds, 0.68% hits; in the data active = inhibition above about 43%;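 note: 0% = enzyme with DMSO and 100% = wells lacking enzyme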
Numbers without * were called inactive. A selection: hits, their analogues and other compounds. The true share with any hit is near 3.5%.

CCSC1=N/C(=C\C=C2/Oc3ccccc3N2CC)C(=O)S1 was read as PAFAH2 FP inh 5.6, Apaf1 inhib 14.0, PAFAH1B2 inh 1.2, pPAFAH inh 7.8, PAFAH1B3 inh 2.9 and PREPL inh 19.1.
Screening CCOc1ccc2c(c1)c(C(C)=O)c(C)n2-c1ccccc1 returned PAFAH2 FP inh -7.0, Apaf1 inhib 12.8, PAFAH1B2 inh -0.1, pPAFAH inh 26.0*, PAFAH1B3 inh 2.8 and PREPL inh 3.7.
`Cc1ccc(S(=O)(=O)NCC2CCCO2)cc1[N+](=O)[O-]` (centres undefined) gave PAFAH2 FP inh 5.1, Apaf1 inhib -0.7, PAFAH1B2 inh 0.5, pPAFAH inh -3.3, PAFAH1B3 inh -3.4 and PREPL inh -7.6.
`CC1CCN(S(=O)(=O)c2ccc(NC(=O)CN3CCOCC3)cc2)CC1` gave PAFAH2 FP inh 9.4, Apaf1 inhib -18.1, PAFAH1B2 inh 32.9*, pPAFAH inh 2.6, PAFAH1B3 inh 17.4 and PREPL inh 4.0.
CCc1nc(CNC(=O)C2CCC(=O)N(CCc3cccc(F)c3)C2)no1 (centres undefined) was read as PAFAH2 FP inh 2.7, Apaf1 inhib -7.6, PAFAH1B2 inh -8.2, pPAFAH inh -0.8, PAFAH1B3 inh 1.8 and PREPL inh 10.8.
COc1ccc(N2CCCC2=N)c(OC)c1 was read as PAFAH2 FP inh -3.0, Apaf1 inhib 16.9, PAFAH1B2 inh 10.0, pPAFAH inh -3.0, PAFAH1B3 inh 7.2 and PREPL inh -4.2.
CC(=O)c1ccc(NS(=O)(=O)c2ccc(C)cc2)cc1 was read as PAFAH2 FP inh -8.0, Apaf1 inhib -1.3, PAFAH1B2 inh 12.5, pPAFAH inh -1.4, PAFAH1B3 inh 2.7 and PREPL inh 4.1.
For CCC(CO)Oc1cc(NCc2cc(C)cc(C)c2)c2ncn(C(C)C)c2c1 (centres undefined) the results were PAFAH2 FP inh -4.4, Apaf1 inhib 35.9, PAFAH1B2 inh 1.5, pPAFAH inh 17.5, PAFAH1B3 inh -1.4 and PREPL inh 22.0.
CCc1ccc(/C=C2\SC(=S)N(CCCC(=O)Nc3ccccc3C(=O)O)C2=O)cc1 was read as PAFAH2 FP inh 30.7*, Apaf1 inhib 17.6, PAFAH1B2 inh 55.0*, pPAFAH inh -4.1, PAFAH1B3 inh -2.2 and PREPL inh 7.0.
For COc1ccc(-n2c(C)c3c(OC)cccc(=O)c3c2C)cc1 the results were PAFAH2 FP inh 12.8, Apaf1 inhib -2.6, PAFAH1B2 inh 5.0, pPAFAH inh 21.1, PAFAH1B3 inh 3.0 and PREPL inh 25.6.
`C#CCOCCOCCOCCNc1nc(N2CCN(C(=O)CCCCCCCCCCNC(=O)Cn3cc(CCCCCN)nn3)CC2)nc(N2CCN(C(=O)CCCCCCCCCCNC(=O)Cn3cc(C[C@@H](C)O)nn3)CC2)n1` gave PAFAH2 FP inh 4.5, Apaf1 inhib 71.5*, PAFAH1B2 inh 1.1, pPAFAH inh 15.3, PAFAH1B3 inh 0.3 and PREPL inh 40.7.
C#CCOCCOCCOCCNc1nc(N2CCN(C(=O)CCCCCCCCCCNC(=O)[C@H](CO)n3cc(CCCCCN)nn3)CC2)nc(N2CCN(C(=O)CCCCCCCCCCNC(=O)[C@H](CCCN=C(N)N)n3cc(C[C@@H](C)CC)nn3)CC2)n1 was read as Apaf1 inhib 60.9*, pPAFAH inh -4.2 and PREPL inh 64.3*.
For CCOC(=O)c1c(OCC)[nH]c2c1cc(O)c1ccccc12 the results were PAFAH2 FP inh 8.4, Apaf1 inhib 27.7, PAFAH1B2 inh 11.4, pPAFAH inh 27.1*, PAFAH1B3 inh 10.9 and PREPL inh 12.5.
O=[N+]([O-])c1ccc(N2CCOCC2)nc1 was read as PAFAH2 FP inh 8.6, Apaf1 inhib -5.1, PAFAH1B2 inh 5.7, pPAFAH inh 5.3, PAFAH1B3 inh 9.0 and PREPL inh 11.1.
`Cc1ccc(C(=O)OCC(=O)c2ccc(CC(=O)N3CCOCC3)s2)c(C)c1` gave PAFAH2 FP inh 6.5, Apaf1 inhib 23.8, PAFAH1B2 inh -0.7 and PAFAH1B3 inh 5.1.
For O=c1cc(-c2ccccc2)nc(SCc2ccc(Cl)cc2)[nH]1 the results were PAFAH2 FP inh 4.6, Apaf1 inhib 2.2, PAFAH1B2 inh 24.3*, pPAFAH inh 1.7, PAFAH1B3 inh 5.0 and PREPL inh -0.3.
`CC(C)OCCCNc1ccc(N2C(=O)CCCC2=O)cc1[N+](=O)[O-]` gave PAFAH2 FP inh 4.8, Apaf1 inhib -3.6, PAFAH1B2 inh -3.7, pPAFAH inh 4.2, PAFAH1B3 inh 4.7 and PREPL inh -3.4.
Screening CC(C)Cn1c(-c2cc([N+](=O)[O-])ccc2Cl)nc2c1c(=O)[nH]c(=O)n2Cc1ccccc1 returned PAFAH2 FP inh -0.9, Apaf1 inhib 19.5, PAFAH1B2 inh 2.3, pPAFAH inh 25.3*, PAFAH1B3 inh -3.3 and PREPL inh -14.0.
`Cc1ccc([N+](=O)[O-])c(-c2n[nH]c(=S)n2-c2cccc(Cl)c2)c1` gave PAFAH2 FP inh 4.6, Apaf1 inhib 11.0, PAFAH1B2 inh 31.1*, pPAFAH inh 3.0, PAFAH1B3 inh 9.8 and PREPL inh 21.6.
`Cc1cc(C)c(NC(=O)COC(=O)Cc2cccs2)c(C)c1` gave PAFAH2 FP inh 3.0, Apaf1 inhib -0.4, PAFAH1B2 inh 0.9, pPAFAH inh 25.7*, PAFAH1B3 inh 9.6 and PREPL inh 1.3.
For Cc1ccc(-n2c(-c3ccc(Cl)cc3)n[nH]c2=S)c(C)c1 the results were PAFAH2 FP inh 4.1, Apaf1 inhib 14.8, PAFAH1B2 inh 28.6*, pPAFAH inh 1.5, PAFAH1B3 inh 3.9 and PREPL inh -4.2.
`CCOc1ccc(NS(=O)(=O)c2ccc(N)cc2)cc1` gave PAFAH2 FP inh 16.7, Apaf1 inhib 4.7, PAFAH1B2 inh 7.5, pPAFAH inh 18.0, PAFAH1B3 inh 11.6 and PREPL inh -9.6.
C#CCOCCOCCOCCNc1nc(N2CCN(C(=O)[C@H](CCC(=O)O)n3cc(C(N)[C@H](C)CC)nn3)CC2)nc(N2CCN(C(=O)[C@H](Cc3cc4ccccc4[nH]3)n3cc(C(N)[C@H](C)CC)nn3)CC2)n1 (some centres undefined) was read as Apaf1 inhib -6.4, pPAFAH inh -5.0 and PREPL inh 9.0.
Screening C#CCn1ccc(O)c(Cc2ccccc2)c1=O returned PAFAH2 FP inh -8.6, Apaf1 inhib -0.9, PAFAH1B2 inh 6.6, pPAFAH inh 4.2, PAFAH1B3 inh 9.3 and PREPL inh 3.5.
Screening Oc1ccc(Br)cc1C=Nc1ccc2c3c(cccc13)CC2 returned PAFAH2 FP inh 5.7, Apaf1 inhib 14.7, PAFAH1B2 inh 5.3, pPAFAH inh 28.2*, PAFAH1B3 inh 13.2 and PREPL inh 13.6.
CCn1c(CSc2nnc(-c3ccncc3)n2CCOC)nc2cc(C(=O)O)ccc21 was read as PAFAH2 FP inh 47.5*, Apaf1 inhib -5.4, PAFAH1B2 inh 35.8*, pPAFAH inh 29.6*, PAFAH1B3 inh 27.1* and PREPL inh 23.1.
`O=C(O)c1ccc2nc(-c3ccco3)c(-c3ccco3)nc2c1` gave PAFAH2 FP inh 39.6*, Apaf1 inhib 61.7*, PAFAH1B2 inh 24.3* and PAFAH1B3 inh 51.9*.
For CN(C(=S)Nc1cccnc1)c1ccc(O)cc1 the results were PAFAH2 FP inh 4.2, PAFAH1B2 inh -3.1, pPAFAH inh 29.0*, PAFAH1B3 inh 7.5 and PREPL inh 9.5.
